Experimental data reported in ChEMBL document CHEMBL1649446, “Comparative antipneumococcal activities of sulopenem and other drugs” (2009).

Experiments:
Format in all cases: functional
Streptococcus pneumoniae [1] = experiment: Antimicrobial activity against Streptococcus pneumoniae isolate 3587 by agar dilution method
Streptococcus pneumoniae [2] = experiment: Antimicrobial activity against Streptococcus pneumoniae isolate 1394 by agar dilution method
Streptococcus pneumoniae [3] = experiment: Antimicrobial activity against Streptococcus pneumoniae isolate 3681 by agar dilution method
In short: (§1)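 Agar dilution MIC on Mueller-Hinton agar with 5% sheep blood, inocula 10^4 CFU/spot; amoxicillin-clavulanate combined 1:2; S. pneumoniae ATCC 49619 quality control each run.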

Streptococcus pneumoniae [4] = experiment: Antimicrobial activity against penicillin-resistant Streptococcus pneumoniae by agar dilution method; in short: as §1
Streptococcus pneumoniae [5] = experiment: Antimicrobial activity against Streptococcus pneumoniae isolate 3412 by agar dilution method; in short: as §1
Streptococcus pneumoniae [6] = experiment: Antimicrobial activity against Streptococcus pneumoniae isolate 1424 by agar dilution method; in short: as §1
Streptococcus pneumoniae [7] = experiment: Antimicrobial activity against Streptococcus pneumoniae isolate 3455 by agar dilution method
Streptococcus pneumoniae [8] = experiment: Antimicrobial activity against Streptococcus pneumoniae isolate 4755 by agar dilution method; in short: as §1
Streptococcus pneumoniae [9] = experiment: Antimicrobial activity against Streptococcus pneumoniae isolate 2688 by agar dilution method; in short: as §1
Streptococcus pneumoniae [10] = experiment: Antimicrobial activity against Streptococcus pneumoniae 2 by time-kill analysis
In short: (§2)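 Time-kill in cation-adjusted Mueller-Hinton broth with 5% lysed horse blood; inocula 5 × 105 to 5 × 10^6 CFU/ml; drugs at MIC, 2× and 4× MIC; 35°C shaking water bath; viable counts at 0, 3, 6, 12, 24 h. Bactericidal = ≥3 log10 CFU/ml (99.9%) drop from original inoculum; 90%/99%/99.9% killing scored per strain.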

Streptococcus pneumoniae [11] = experiment: Antimicrobial activity against Streptococcus pneumoniae 5 by time-kill analysis
In short: as §2, with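 “12 and” for “12,”, “if” for “=”, “reduction” for “drop”, “90% and 99%” for “90%/99%/99.9%”, “also scored.” for “scored per strain.”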

Streptococcus pneumoniae [12] = experiment: Antimicrobial activity against Streptococcus pneumoniae isolate 3263 by agar dilution method
Streptococcus pneumoniae [13] = experiment: Antimicrobial activity against Streptococcus pneumoniae 19A by agar dilution method; in short: as §1
Streptococcus pneumoniae [14] = experiment: Antimicrobial activity against Streptococcus pneumoniae isolate 2617 by agar dilution method; in short: as §1
Streptococcus pneumoniae [15] = experiment: Antimicrobial activity against Streptococcus pneumoniae isolate 1397 by agar dilution method; in short: as §1
Streptococcus pneumoniae [16] = experiment: Antimicrobial activity against Streptococcus pneumoniae isolate 3791 by agar dilution method; in short: as §1
Streptococcus pneumoniae [17] = experiment: Antimicrobial activity against Streptococcus pneumoniae isolate 1055 by agar dilution method
Streptococcus pneumoniae [18] = experiment: Antimicrobial activity against Streptococcus pneumoniae 6 by time-kill analysis; in short: as §2
Streptococcus pneumoniae [19] = experiment: Antimicrobial activity against Streptococcus pneumoniae isolate 1147 by agar dilution method; in short: as §1
Streptococcus pneumoniae [20] = experiment: Antimicrobial activity against Streptococcus pneumoniae isolate 3481 by agar dilution method; in short: as §1
Streptococcus pneumoniae [21] = experiment: Antimicrobial activity against Streptococcus pneumoniae isolate 33 by agar dilution method; in short: as §1
Streptococcus pneumoniae [22] = experiment: Antimicrobial activity against Streptococcus pneumoniae isolate 24 by agar dilution method
Streptococcus pneumoniae [23] = experiment: Antimicrobial activity against Streptococcus pneumoniae 7 by time-kill analysis; in short: as §2
Streptococcus pneumoniae [24] = experiment: Antimicrobial activity against Streptococcus pneumoniae isolate 1564 by agar dilution method
Streptococcus pneumoniae [25] = experiment: Antimicrobial activity against Streptococcus pneumoniae isolate 3275 by agar dilution method; in short: as §1
Streptococcus pneumoniae [26] = experiment: Antimicrobial activity against Streptococcus pneumoniae 10 by time-kill analysis; in short: as §2
Streptococcus pneumoniae [27] = experiment: Antimicrobial activity against Streptococcus pneumoniae 1 by time-kill analysis
In short: as §2, with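 “12 and” for “12,”, “if” for “=”, “reduction” for “drop”, “90% and 99%” for “90%/99%/99.9%”, “also scored.” for “scored per strain.”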

Streptococcus pneumoniae [28] = experiment: Antimicrobial activity against Streptococcus pneumoniae isolate 1146 by agar dilution method; in short: as §1
Streptococcus pneumoniae [29] = experiment: Antimicrobial activity against Streptococcus pneumoniae isolate 1384 by agar dilution method; in short: as §1
Streptococcus pneumoniae [30] = experiment: Antimicrobial activity against Streptococcus pneumoniae isolate 3260 by agar dilution method
Streptococcus pneumoniae [31] = experiment: Antimicrobial activity against penicillin-intermediate Streptococcus pneumoniae by agar dilution method
Streptococcus pneumoniae [32] = experiment: Antimicrobial activity against Streptococcus pneumoniae isolate 3346 by agar dilution method
Streptococcus pneumoniae [33] = experiment: Antimicrobial activity against Streptococcus pneumoniae 11 by time-kill analysis; in short: as §2
Streptococcus pneumoniae [34] = experiment: Antimicrobial activity against penicillin-susceptible Streptococcus pneumoniae by agar dilution method
Streptococcus pneumoniae [35] = experiment: Antimicrobial activity against Streptococcus pneumoniae isolate 37 by agar dilution method; in short: as §1
Streptococcus pneumoniae [36] = experiment: Antimicrobial activity against Streptococcus pneumoniae isolate 3458 by agar dilution method
Streptococcus pneumoniae [37] = experiment: Antimicrobial activity against Streptococcus pneumoniae 8 by time-kill analysis; in short: as §2
Streptococcus pneumoniae [38] = experiment: Antimicrobial activity against Streptococcus pneumoniae isolate 2686 by agar dilution method; in short: as §1
Streptococcus pneumoniae [39] = experiment: Antimicrobial activity against Streptococcus pneumoniae isolate 3282 by agar dilution method
Streptococcus pneumoniae [40] = experiment: Antimicrobial activity against Streptococcus pneumoniae isolate 3374 by agar dilution method; in short: as §1
Streptococcus pneumoniae [41] = experiment: Antimicrobial activity against Streptococcus pneumoniae isolate 2880 by agar dilution method; in short: as §1
Streptococcus pneumoniae [42] = experiment: Antimicrobial activity against Streptococcus pneumoniae isolate 4747 by agar dilution method; in short: as §1
Streptococcus pneumoniae [43] = experiment: Antimicrobial activity against Streptococcus pneumoniae isolate 2874 by agar dilution method; in short: as §1
Streptococcus pneumoniae [44] = experiment: Antimicrobial activity against Streptococcus pneumoniae 12 by time-kill analysis; in short: as §2
Streptococcus pneumoniae [45] = experiment: Antimicrobial activity against Streptococcus pneumoniae 4 by time-kill analysis; in short: as §2
Streptococcus pneumoniae [46] = experiment: Antimicrobial activity against Streptococcus pneumoniae 9 by time-kill analysis
In short: as §2, with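 “12 and” for “12,”, “if” for “=”, “reduction” for “drop”, “90% and 99%” for “90%/99%/99.9%”, “also scored.” for “scored per strain.”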

Streptococcus pneumoniae [47] = experiment: Antimicrobial activity against Streptococcus pneumoniae 3 by time-kill analysis; in short: as §2

CO/N=C(\C(=O)N[C@@H]1C(=O)N2C(C(=O)O)=C(CSc3nc(=O)c(O)nn3C)CS[C@H]12)c1csc(N)n1 [CEFTRIAXONE]
0.25 µg/mL: MIC (Streptococcus pneumoniae [25]) | MIC (Streptococcus pneumoniae [47])
0.12 µg/mL: MIC (Streptococcus pneumoniae [18]) | MIC (Streptococcus pneumoniae [26]) | MIC (Streptococcus pneumoniae [46])
0.06 µg/mL: MIC90 (Streptococcus pneumoniae [34])
0.5 µg/mL: MIC (Streptococcus pneumoniae [30]) | MIC (Streptococcus pneumoniae [39]) | MIC (Streptococcus pneumoniae [41])
0.016 µg/mL: MIC (Streptococcus pneumoniae [10])
> 8 µg/mL: MIC (Streptococcus pneumoniae [24])
1 µg/mL: MIC (Streptococcus pneumoniae [1]) | MIC (Streptococcus pneumoniae [3]) | MIC50 (Streptococcus pneumoniae [4]) | MIC (Streptococcus pneumoniae [7]) | MIC (Streptococcus pneumoniae [12]) | MIC (Streptococcus pneumoniae [14]) | MIC (Streptococcus pneumoniae [16]) | MIC (Streptococcus pneumoniae [17]) | MIC (Streptococcus pneumoniae [21]) | MIC90 (Streptococcus pneumoniae [31]) | MIC (Streptococcus pneumoniae [32]) | MIC (Streptococcus pneumoniae [36]) | MIC (Streptococcus pneumoniae [40]) | MIC (Streptococcus pneumoniae [44])
4 µg/mL: MIC (Streptococcus pneumoniae [2]) | MIC (Streptococcus pneumoniae [6]) | MIC (Streptococcus pneumoniae [9]) | MIC (Streptococcus pneumoniae [11]) | MIC (Streptococcus pneumoniae [15]) | MIC (Streptococcus pneumoniae [33]) | MIC (Streptococcus pneumoniae [45])
0.125 µg/mL: MIC50 (Streptococcus pneumoniae [31])
0.03 µg/mL: MIC (Streptococcus pneumoniae [27]) | MIC50 (Streptococcus pneumoniae [34])
2 µg/mL: MIC90 (Streptococcus pneumoniae [4]) | MIC (Streptococcus pneumoniae [5]) | MIC (Streptococcus pneumoniae [8]) | MIC50 (Streptococcus pneumoniae [13]) | MIC90 (Streptococcus pneumoniae [13]) | MIC (Streptococcus pneumoniae [19]) | MIC (Streptococcus pneumoniae [20]) | MIC (Streptococcus pneumoniae [22]) | MIC (Streptococcus pneumoniae [23]) | MIC (Streptococcus pneumoniae [28]) | MIC (Streptococcus pneumoniae [29]) | MIC (Streptococcus pneumoniae [35]) | MIC (Streptococcus pneumoniae [37]) | MIC (Streptococcus pneumoniae [38]) | MIC (Streptococcus pneumoniae [42]) | MIC (Streptococcus pneumoniae [43])

COc1c(N2C[C@@H]3CCCN[C@@H]3C2)c(F)cc2c(=O)c(C(=O)O)cn(C3CC3)c12 [MOXIFLOXACIN]
0.25 µg/mL: MIC (Streptococcus pneumoniae [24])
4 µg/mL: MIC (Streptococcus pneumoniae [17]) | MIC (Streptococcus pneumoniae [27])
2 µg/mL: MIC (Streptococcus pneumoniae [45])
